# Measurements of several laboratories.
# Protocols differ between the studies behind these lines.
# Cell line: HCT-116
# Read-out: cell growth or viability
Structure (SMILES),method,time,IC50
NC(=O)NOCCCC[P+](c1ccccc1)(c1ccccc1)c1ccccc1,imaging,,> 600 µM
COCCCOc1ccnc(COc2ccc(NC(=O)Nc3cc(F)cc(F)c3)cc2)c1C,MTT,72 h,56.6 µM
COc1cc(CNC(=O)CCCC/C=C/C(C)C)ccc1O,SRB,,40.2 µM
CC1=C(O)C(=O)C=C2C1=CC=C1[C@@]2(C)CC[C@@]2(C)[C@@H]3C[C@](C)(C(=O)OCCCCCO)CC[C@]3(C)CC[C@]12C,MTT,48 h,0.48 µM
COc1c(C)cnc(COc2ccc(NC(=O)Nc3cc(F)cc(F)c3)cc2)c1C,MTT,72 h,10.8 µM
O=C(/N=C1\SCC(=O)N1C1CCCCC1)c1ccc2ccccc2c1,,48 h,9.12 µM
CC[C@]1(O)C[C@H]2CN(CCc3c([nH]c4ccccc34)[C@@](C(=O)OC)(c3cc4c(cc3OC)N(C=O)[C@H]3[C@@](O)(C(=O)OC)[C@H](OC(C)=O)[C@]5(CC)C=CCN6CC[C@]43[C@@H]65)C2)C1,fluorescence,72 h,0.0017 µM
NC(=O)NOCCCCCCCCCCCC[P+](c1ccccc1)(c1ccccc1)c1ccccc1,imaging,,1.8 µM
Cn1c(-c2nnc(NC(=O)c3cc4c([nH]c5ccccc54)c(-c4ccccc4)n3)s2)cc2ccccc21,MTT,72 h,10.3 µM
Nc1ncnc2c1ncn2[C@@H]1O[C@H](CO)[C@@H](O)[C@H]1O,WST-1,48 h,41.8 µM
O=C(O)c1ccc(-n2nc(Oc3ccccc3)nc2/N=C/c2cc([N+](=O)[O-])ccc2O)cc1,MTT,,62.8 µM
CC[C@H](C)C(=O)O[C@H]1C[C@@H](C)C=C2C=C[C@H](C)[C@H](CC[C@@H]3C[C@@H](O)CC(=O)O3)[C@H]21,SRB,72 h,6.79 µg/mL
COCCCOc1ccnc(COc2ccc(NC(=O)Nc3ccc(Cl)c(C(F)(F)F)c3)cc2)c1C,MTT,72 h,10.1 µM
C=CC(=O)Nc1cccc(Nc2nc(Nc3ccc(OCCOC)cc3)ncc2F)c1,,,6.79 µM
O=C(NC(=S)Nc1ccccc1)c1ccc2ccccc2c1,,48 h,5.77 µM
Cc1ccc(O)c(/C=N/c2nc(Oc3ccccc3)nn2-c2ccc(C(=O)O)cc2)c1,MTT,,74 µM
Cc1c(C)c2c(O)cc(O)cc2oc1=O,MTT,36 h,> 20 µM
COc1ccc(Nc2nc(-n3nc(C)cc3C)nc(-n3nc(C)cc3C)n2)cc1,MTT,72 h,3.66 µM
O=C(/N=c1\scc(-c2ccccc2)n1C1CCCCC1)c1ccc2ccccc2c1,,48 h,19.2 µM
CC(C)n1c(/C=C/C(O)CC(O)CC(=O)O)c(-c2ccc(F)cc2)c2ccccc21 (stereo not drawn),SRB,72 h,7.06 µg/mL
O=c1ccc2ccc(O)c(CO)c2o1,MTT,36 h,> 20 µM
O=C(NC(=S)NCc1ccccc1)c1ccc2ccccc2c1,,48 h,4.55 µM
COc1c(C)cnc(COc2ccc(NC(=O)Nc3cccc(C(F)(F)F)c3)cc2)c1C,MTT,72 h,12.5 µM
COc1cc(/C=N/c2nc(SC)nn2-c2ccc(C(=O)O)cc2)ccc1O,MTT,,61.1 µM
O=C(Nc1nnc(-c2cc3ccccc3[nH]2)s1)c1cc2c([nH]c3ccccc32)c(-c2ccccc2)n1,MTT,72 h,5.12 µM
CC1=C(O)C(=O)C=C2C1=CC=C1[C@@]2(C)CC[C@@]2(C)[C@@H]3C[C@](C)(C(=O)OCCCn4ccc5ccccc54)CC[C@]3(C)CC[C@]12C,MTT,48 h,2.75 µM
O=C(NC(=S)N1CCCC1)c1ccc2ccccc2c1,,48 h,6.22 µM
CC1(C)CC[C@]2(C)CC[C@]3(C)C(=CC[C@@H]4[C@@]5(C)CC[C@H](O)C(C)(C)[C@@H]5CC[C@]43C)[C@@H]2C1,WST-1,48 h,91.3 µM
CC1=C(O)C(=O)C=C2C1=CC=C1[C@@]2(C)CC[C@@]2(C)[C@@H]3C[C@](C)(C(=O)OCCO)CC[C@]3(C)CC[C@]12C,MTT,48 h,0.47 µM
COc1cc(CNC(=O)CCCC/C=C/C(C)C)ccc1OCc1cn(-c2ccc(C#N)cc2)nn1,SRB,,10.5 µM
COc1cc([C@@H]2c3cc4c(cc3[C@@H](O[C@@H]3O[C@@H]5CO[C@@H](C)O[C@H]5[C@H](O)[C@H]3O)[C@H]3COC(=O)[C@H]23)OCO4)cc(OC)c1O,MTS,72 h,19.3 µM
COc1ccc(-c2nc(C(=O)Nc3nnc(-c4cc5ccccc5[nH]4)s3)cc3c2[nH]c2ccccc23)cc1,MTT,72 h,4.78 µM
COC(=O)c1ccc(-n2nc(SC)nc2N)cc1,MTT,,39.1 µM
Cc1c(OCC(F)(F)F)ccnc1COc1ccc(NC(=O)Nc2cc(F)cc(F)c2)cc1,MTT,72 h,52 µM
O=C(NC(=S)NCc1ccc(CNC(=S)NC(=O)c2ccc3ccccc3c2)cc1)c1ccc2ccccc2c1,,48 h,1.35 µM
CC(=O)Oc1ccc2oc(=O)cc(CSC(C)=O)c2c1,MTT,36 h,> 20 µM
CC(=O)c1ccc(-c2cccc(NC(=O)CCc3cccc4c3B(O)OC4)c2)cc1,ATP luminescence,72 h,0.28 µM
O=c1c(O)c(-c2ccc(O)c(O)c2)oc2cc(O)cc(O)c12,WST-1,48 h,9.1 µM
COc1ccnc(COc2ccc(NC(=O)Nc3cc(F)cc(F)c3)cc2)c1OC,MTT,72 h,25.7 µM
CC(=O)SCc1cc(=O)oc2ccc(O)cc12,MTT,36 h,> 20 µM
COc1c(C)cnc(COc2ccc(NC(=O)Nc3ccc(F)cc3)cc2)c1C,MTT,72 h,12.7 µM
O=C(Nc1nnc(-c2cc3ccccc3[nH]2)s1)c1cc2c([nH]c3ccccc32)c(-c2ccc(Cl)cc2)n1,MTT,72 h,5.98 µM
CC1CCC(OCn2c[n+](Cc3ccccc3)c3ccccc32)CC1 (stereo not drawn),MTT,72 h,21.9 µM
FC(F)(F)c1ccc(C(c2c[nH]c3ccccc23)c2c[nH]c3ccccc23)cc1,ATP luminescence,22 h,9.3 µM
O=C(NC(=S)Nc1ccc([N+](=O)[O-])cc1)c1ccc2ccccc2c1,,48 h,6.09 µM
CSc1nc(/N=C/c2ccc(O)cc2)n(-c2ccc(C(=O)O)cc2)n1,MTT,,68.1 µM
COCCCOc1ccnc(COc2ccc(NC(=O)Nc3ccc(Cl)cc3)cc2)c1C,MTT,72 h,9.5 µM
COc1ccc2oc(=O)cc(CSC(C)=O)c2c1,MTT,36 h,> 20 µM
